# STAT1 act = STAT1 signaling activation; NIH 3T3 STAT1-luciferase reporter, IFN-gamma, luminescence; 100% = IFN-gamma alone, no compound; activation (% of control), % at 5.5 µM; 2.6% of 200,000 active; AID 932;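 active = activation above the screen-wide mean activation plus 3 SD, cut at about 130% in these data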;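 note: raw ratio to IFN-gamma control signal so 100% means no change and 0% no light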
# NF-kB neuron act = raises NF-kB expression in human neuronal cells; NF-kB reporter expression; active compounds read high; fold change at 12.5 µM; 1.6% of 190,000 active; AID 1239; in the data active = fold change above about 3.3
# STAT3 activator = activators of IL-6 induced STAT3 signaling | 0.91% of 190,000 active | AID 871 | U3A cells, IL-6 STAT3-luciferase reporter, luminescence; 100% = signal with IL-6 EC80 alone | activation (% of control), % at 5.6 µM;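 active = activation above the screen-wide mean of compound activation plus 3 SD, cut at about 130% in these data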;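 note: 0% = background luminescence of wells with medium and substrate only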
#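 Material: STAT1-lacking human U3A cells, STAT3 luciferase reporter | Benchmarks: IL-6-only wells as 100% reference | Probe or stimulus: IL-6 (33 ng/mL) | Timing: Compound 1 h, then IL-6 6 h at 37 °C | Detection: Luminescence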
# STAT1 blocker = reduces IFN-gamma driven STAT1 reporter signal. AID 920. inhibition, % at 5.5 µM. 0.35% of 200,000 active. NIH 3T3 STAT1-luciferase reporter, luminescence;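 active = inhibition above a set limit, the mean inhibition across all tested compounds plus 3 SD, cut at about 34% in these data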;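 note: 0% = IFN-gamma with DMSO and 100% = IFN-gamma with 300 µM nifuroxazide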
# STAT3 inh = inhibitors of IL-6 induced STAT3 signaling; U3A cells, IL-6 STAT3-luciferase reporter, luminescence; host cell line lacks STAT1; inhibition, % at 5.5 µM; 0.89% of 190,000 active; AID 862;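 active = inhibition above the mean inhibition across all screened compounds plus 3 SD, cut at about 44% in these data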;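 note: 0% = DMSO only wells and 100% = 100 µM nifuroxazide control wells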
# APP 5'UTR act = activates APP 5'UTR luciferase reporter; SH-SY5Y APP 5'UTR luciferase reporter, luminescence; zero percent = DMSO vehicle wells; activation, % at 2 µM; 1% of 190,000 active;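 active = activation above a set limit, based on mean plus 3 SD of controls, cut at about 140% in these data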
# * hit, by the source's call; · = no result given. Only some compounds are listed: those with a hit (about 4.9% of all), similar ones and a draw of the others.
SMILES,STAT1 act,NF-kB neuron act,STAT3 activator,STAT1 blocker,STAT3 inh,APP 5'UTR act
CC(=O)c1cn(-c2ccc(Cl)cc2)c(=O)n(Cc2ccc(F)cc2)c1=O,83.8,1.16,91.3,16.4,14.4,-9.5
Nc1ccc2oc(C3CCCCC3)nc2c1,131.8*,1.61,106.0,-34.3,-1.0,38.2
COc1ccccc1C(=O)OCCNC(=O)Cn1cnc2c1c(=O)n(C)c(=O)n2C,98.9,1.31,98.3,-0.2,9.7,0.8
CC(C)c1ccc(C2NC(=S)NC3=C2C(=O)CC(C)(C)C3)cc1 (stereo not drawn),97.1,0.95,104.8,3.2,-11.0,-7.0
CC(=O)Nc1sc2c(c1C#N)CCCC2,103.3,1,94.0,-3.6,7.3,9.3
CCCCCCCCCC[n+]1cccc2c3ccccc3ccc21,52.0,1.77,28.6,50.8*,87.2*,-23.8
C/C(=N\OC(=O)c1cccc(C)c1)c1sc(-c2ccccc2)nc1C,113.6,3.58*,115.9,-15.2,-8.0,2.1
O=c1[nH][nH]cc1C=Nc1ccccc1O,82.2,6.22*,94.7,19.8,13.8,22.2
Cc1csc(NC(=O)c2ccc(OCC3CCCO3)cc2)n1 (stereo not drawn),43.9,4.78*,50.6,59.6*,60.6*,160.0*
COc1ccc(NS(=O)(=O)c2cccc(C(=O)N/N=C/c3ccc(O)cc3)c2)cc1,97.3,0.92,105.7,2.3,-4.6,-8.1
Cc1ccc(-n2ncc3c(SCc4ccccn4)ncnc32)c(C)c1,136.7*,2.36,94.7,-42.2,15.9,2.0
CCCCS(=O)(=O)/C=C\C1C2C=CC(C2)C1S(=O)(=O)CCCC (stereo not drawn),100.2,0.93,100.4,-0.2,4.8,-4.8
c1c2c(cc3sc(N4CCOCC4)nc13)OCCO2,53.0,1.04,23.4,51.4*,88.8*,81.2
Cc1nc(N)sc1N=Nc1ccc(F)cc1,136.5*,1.25,102.2,-39.7,5.1,60.3
CC(C)CC(=O)Nc1ccc(-c2nnn(CC(=O)NCc3ccco3)n2)cc1,129.1*,1.7,117.5,-33.1,-11.5,63.5
O=C1OC(c2ccccc2)c2ccc3ccccc3c21 (stereo not drawn),100.1,0.93,94.1,-0.1,10.6,7.8
FC(F)(F)c1ccc(N=Cc2sc(N3CCOCC3)nc2-c2ccccc2)cc1,104.1,1.05,99.4,-4.5,0.1,-3.5
COc1cccc(C(=O)NCC(=O)OCC(=O)c2ccccc2)c1,150.4*,1.11,111.1,-57.4,-10.3,2.6
CCOc1ccc(NC(=O)Nc2ccc3nsnc3c2)cc1,125.2,1.46,90.3,-29.4,13.5,-0.8
Cn1cc([C@@H]2C[C@H]3CN(C4CCCC4)C(=O)[C@]34CCCN24)c(-c2ccccc2)n1,99.7,1.2,94.3,-1.5,9.0,21.8
CC(CCc1ccccc1)NC(=O)c1ccc(C(=O)NC(C)CCc2ccccc2)cc1 (stereo not drawn),97.4,0.88,52.9,2.9,59.7*,-9.9
Cc1ccc(/C=N/N=C2/NC(=O)C(CC(=O)N3CCOCC3)S2)cc1 (stereo not drawn),96.2,1.43,99.2,2.1,7.9,-8.1
C/C(=N\N=c1/scc(C)n1Cc1ccco1)c1cccc([N+](=O)[O-])c1,98.6,1.49,104.9,1.5,0.0,25.9
CCc1ccc(NC(=S)N2CCCC(C(F)(F)F)C2)cc1 (stereo not drawn),97.0,1.25,90.8,1.2,18.2,20.6
O=C(O)CSc1nc2ccccc2o1,103.6,1.15,97.5,-3.9,6.9,-10.3
SMILES,STAT1 act,NF-kB neuron act,STAT3 activator,STAT1 blocker,STAT3 inh,APP 5'UTR act
CSCCC(=O)Nc1nc(-c2ccccn2)cs1,105.4,0.95,104.9,-5.9,-0.7,-7.4
CCSc1ncc(/C=N/Nc2ccc(Cl)cc2)n1C,160.3*,5.67*,149.6*,-66.0,-52.5,69.8
O=C(O)C/C(=C\c1ccc(Cl)cc1)c1nc2ccccc2o1,111.9,0.82,97.9,-12.6,11.4,1.6
Fc1ccc(N/N=C/c2ccc(N3CCOCC3)cc2)c(F)c1,131.1*,3.57*,93.0,-33.9,12.4,92.3
Cc1ccc(-c2nc3ccc(Cl)cc3n2OC(C)C(=O)O)cc1 (stereo not drawn),140.9*,1.72,102.3,-46.2,4.5,116.5
CC(C)CN(C(=O)CN1CCc2ccccc21)c1c(N)n(CC(C)C)c(=O)[nH]c1=O,94.6,1.09,133.0*,5.1,-37.3,5.6
Cc1ccc(S(=O)(=O)c2c(C)nn(C(C)(C)C)c2OC(=O)c2ccc(Br)o2)cc1,110.2,0.86,112.6,-11.2,-9.0,-7.5
CCOC(=O)c1ccc(N/C=C/C(=O)c2ccccc2)cc1,118.2,4.75*,81.9,-21.3,24.1,164.3*
S=C(NCCc1ccccc1)Nc1cnc2ccccc2c1,124.8,1.81,96.4,-29.1,7.9,-1.5
CC(=O)NCCNC(=O)C1CCCCN1S(=O)(=O)c1ccccc1 (stereo not drawn),101.3,1.06,103.0,-1.9,-1.3,-10.0
CC(C)c1ccc(OCC(=O)Nc2ccc(OC(F)(F)F)cc2)cc1,100.0,1.16,100.4,0.0,-5.0,4.2
C/C(=N\Nc1ccc(F)cc1F)c1ccc(N2CCOCC2)cc1,113.6,1.23,133.5*,-15.0,-29.7,17.1
COc1ccc(Oc2nccc(-c3ccc(F)cc3)c2C#N)cc1,119.1,1.15,98.1,-21.4,3.8,3.3
CCCC(=O)Nc1ccc(NC(=O)c2ccccn2)cn1,140.6*,1.95,90.0,-44.7,15.3,77.3
O=C(c1ccc(COc2ccc3c(c2)CCC3)o1)N1CCN(c2ccccc2)CC1,101.9,·,108.8,-2.1,-6.2,0.7
C/C(=N\Nc1cccc2cccnc12)c1ccccc1O,118.2,6.93*,111.6,-19.7,-12.7,202.0*
Cc1cc(=O)n2[nH]c(-c3ccc(C(C)(C)C)cc3)cc2n1,105.6,5.08*,92.1,-6.0,6.7,16.0
COC(=O)C(=Cc1ccc(OCc2ccc([N+](=O)[O-])cc2)c(OC)c1)C(=O)OC,122.4,4.4*,104.8,-24.9,1.8,17.3
COC(=O)c1ccc(CO/N=C2\CCCc3nonc32)cc1,138.9*,1.2,98.6,-45.9,7.2,17.0
CN1CCCCCC1C(=O)N1CCC(N2CCC(C(=O)N3CCOCC3)CC2)CC1 (stereo not drawn),103.5,1.03,103.9,-6.1,1.4,11.0
c1ccc(CCc2nc3ccccc3[nH]2)cc1,119.1,1.92,98.1,-22.8,4.5,57.8
O=C(/C=C/c1ccccc1[N+](=O)[O-])NCc1ccncc1,93.7,1.53,101.4,5.0,2.0,18.2
CC(C)Cn1c(N)c(C(=O)COC(=O)[C@@H]2CCCN2C(=O)c2cccs2)c(=O)n(C)c1=O,96.3,1,100.1,3.3,2.3,10.2
CC(OC(=O)CCc1nc2ccccc2c(=O)[nH]1)C(=O)c1ccc(C(C)(C)C)cc1 (stereo not drawn),107.7,5.75*,97.7,-8.6,2.6,19.9
Cc1cccc(N=c2c([N+](=O)[O-])nn(-c3ccc(Cl)cc3)n2O)c1,104.2,1.46,93.8,-4.3,7.6,21.0
O=C(NCc1ccc(F)cc1)C(=O)NCC1OCCN1C(=O)c1cccs1 (stereo not drawn),99.8,1.06,95.1,0.2,8.5,-7.7
O=C(Nc1nnc(C2=COCCO2)o1)c1ccc(S(=O)(=O)N2CCCCC2)cc1,99.2,1.36,105.6,-1.2,0.2,-10.8

# Bioassay records: PubChem, several laboratories
